Assay results: ChEMBL document CHEMBL1821725, “Synthesis and biological evaluation of 2',4'- and 3',4'-bridged nucleoside analogues” (Bioorg Med Chem, 2011)
≈ marks a conversion by molar mass, not a printed value. Calls of active or inactive are those of the source. The rule behind the calls is not given here.

Legend:
[1] = tested on: Human immunodeficiency virus; assay: Antiviral activity against HIV; format: functional; conditions: Human immunodeficiency virus 1; read-out: ED50 (the source's name)
Escherichia coli [2] = assay: Antibacterial activity against Escherichia coli MG1655 at 64 uM after 24 hrs by micro-broth dilution method; format: functional; conditions: K-12 substr. MG1655
Method in brief: (§1)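 CLSI broth microdilution. Compounds serially diluted in cation-adjusted Mueller Hinton broth. Inoculum from fresh overnight MHA plate scrape, adjusted to 1 × 10^7 CFU/ml, 5 μL added per well. Incubated at 37 °C for 24 h. MIC = lowest concentration with no visible growth; median of at least three independent replicates. Highest concentration tested 64 μM.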

Staphylococcus aureus [3] = assay: Antibacterial activity against Staphylococcus aureus 8325 at 64 uM after 24 hrs by micro-broth dilution method; format: functional; conditions: NCTC 8325; method in brief: as §1
CCRF-CEM [4] = assay: Cytotoxicity against human CCRF-CEM cells after 72 hrs by MTT assay; format: functional, cell-based
Method in brief: (§2)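 Raji and CCRF-CEM cells incubated with compounds for 72 h. Viability read by MTT reduction to formazan, optical density at 570 nm. Data analysed by one-way ANOVA. IC50 taken as concentration giving 50% growth inhibition. Highest concentration tested 10 μM.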

Raji [5] = assay: Cytotoxicity against human Raji cells after 72 hrs by MTT assay; format: functional, cell-based; method in brief: as §2
[6] = tested on: Human immunodeficiency virus 1; assay: Antiviral activity against HIV1 SF162 infected in human TZM-bl cells assessed as inhibition of virus neutralization at 100 uM after 48 hrs by luciferase assay; format: functional, organism-based
Method in brief: (§3)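 Single-round HIV-1 pseudoviruses made in 293T cells and titrated on TZM-bl cells. Virus giving ~1 × 10^6 RLU incubated 1 h at 37 °C with serially diluted samples. TZM-bl cells then plated at 1 × 10^5 per well for 48 h. Read-out: luciferase in cell lysate. IC50 = 50% neutralization. Highest concentration tested 100 μM.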

[7] = tested on: Human immunodeficiency virus 1; assay: Antiviral activity against HIV1 HxB2 infected in human TZM-bl cells assessed as inhibition of virus neutralization at 100 uM after 48 hrs by luciferase assay; format: functional, organism-based; method in brief: as §3
CCRF-CEM [8] = assay: Cytotoxicity against human CCRF-CEM cells at 10 uM after 72 hrs by MTT assay; format: functional, cell-based; method in brief: as §2
Raji [9] = assay: Cytotoxicity against human Raji cells at 10 uM after 72 hrs by MTT assay; format: functional, cell-based; method in brief: as §2
[10] = tested on: Human immunodeficiency virus 1; assay: Antiviral activity against HIV1 SF162 infected in human TZM-bl cells assessed as inhibition of virus neutralization after 48 hrs by luciferase assay; format: functional, organism-based; method in brief: as §3
[11] = Cytotoxicity against human MT4 cells; format: cell-based
[12] = tested on: Human immunodeficiency virus 1; assay: Antiviral activity against HIV1 HxB2 infected in human TZM-bl cells assessed as inhibition of virus neutralization after 48 hrs by luciferase assay; format: functional, organism-based; conditions: Human immunodeficiency virus 1, HxB2, TZM-bl; method in brief: as §3
[13] = Cytotoxicity against human TZM-bl cells at 33 uM after 48 hrs; format: cell-based
Escherichia coli [14] = assay: Antibacterial activity against Escherichia coli MG1655 after 24 hrs by micro-broth dilution method; format: functional; conditions: K-12 substr. MG1655, 24 h; method in brief: as §1
Staphylococcus aureus [15] = assay: Antibacterial activity against Staphylococcus aureus 8325 after 24 hrs by micro-broth dilution method; format: functional; conditions: NCTC 8325, 24 h; method in brief: as §1
[16] = tested on: Human immunodeficiency virus 1; assay: Antiviral activity against HIV1 LAI; format: functional, organism-based; conditions: Human immunodeficiency virus 1, LAI
[17] = Human immunodeficiency virus 1, SF162, TZM-bl, 48 h, read-out: IC50

IC50 [10, 17] [µM] | IC50 [12] [µM] | SMILES | inhibition (Escherichia coli [2]) | inhibition (Staphylococcus aureus [3]) | growth inhibition (GI) (CCRF-CEM [8]) | growth inhibition (GI) (Raji [9]) | further results
 |  | Cc1cn([C@@H]2O[C@@]3(CO)CO[C@H]3[C@H]2O)c(=O)[nH]c1=O |  |  |  |  | EC50 [1]: 0.14 µM
 |  | O=C(c1ccccc1)N(C(=O)c1ccccc1)c1nc(N(C(=O)c2ccccc2)C(=O)c2ccccc2)c2ncn([C@@H]3O[C@@]4(CO)CO[C@@H]3[C@@H]4OCc3ccccc3)c2n1 | inactive | inactive |  |  | IC50 (CCRF-CEM [4]): 0.36 µM; IC50 (Raji [5]): 0.25 µM; inhibition [6]: inactive; inhibition [7]: inactive
60 |  | CCNc1nc(N)c2ncn([C@@H]3O[C@@]4(CO)CO[C@@H]3[C@@H]4OCc3ccccc3)c2n1 | inactive | inactive | inactive | inactive | inhibition [7]: inactive
 |  | Cc1cn([C@H]2C[C@@H]3COC[C@]3(CO)O2)c(=O)[nH]c1=O |  |  |  |  | CC50 [11]: 0.54 µg/mL (≈ 2.01 µM)
 |  | Nc1nc(Cl)nc2c1ncn2[C@H]1C[C@H](O)[C@@H](CO)O1 [CLADRIBINE] |  |  |  |  | IC50 (CCRF-CEM [4]): 0.0005 µM; IC50 (Raji [5]): 0.009 µM
 | 2.4 | C=CCc1nc(/C=C/C)c2ncn([C@@H]3O[C@@]4(CO)CO[C@@H]3[C@@H]4OCc3ccccc3)c2n1 | inactive | inactive |  |  | IC50 (CCRF-CEM [4]): 7.6 µM; IC50 (Raji [5]): 5.8 µM; IC50 ([10]; tzm-bl): Not Active; Activity [13]: Toxic
 |  | Cc1cn([C@@H]2O[C@@]3(CO)COC[C@H]3[C@H]2O)c(=O)[nH]c1=O |  |  |  |  | CC50 [11]: 0.54 µg/mL (≈ 1.9 µM)
7 | 2.4 | OC[C@@]12CO[C@@H]([C@H](n3cnc4c(NCc5ccccc5)nc(Cl)nc43)O1)[C@@H]2OCc1ccccc1 | inactive | inactive | inactive | inactive | 
68 | 28 | CCCCNc1nc(N)c2ncn([C@@H]3O[C@@]4(CO)CO[C@@H]3[C@@H]4OCc3ccccc3)c2n1 | inactive | inactive | inactive | inactive | 
27.9 | 24.9 | CN(Cc1ccccc1)c1nc(Cl)nc2c1ncn2[C@@H]1O[C@@]2(CO)CO[C@@H]1[C@@H]2O |  |  | inactive | inactive | MIC (Escherichia coli [14]): 16 µM (≈ 6.69 µg/mL); MIC (Staphylococcus aureus [15]): 8 µM (≈ 3.34 µg/mL)
 |  | Cc1cn([C@@H]2C=CC3(CO)C[C@@H]23)c(=O)[nH]c1=O (single isomer, unassigned) |  |  |  |  | EC50 [16]: 28.8 µM

SMILES | IC50 [10, 17] [µM] | IC50 [12] [µM] | inhibition (Escherichia coli [2]) | inhibition (Staphylococcus aureus [3]) | growth inhibition (GI) (CCRF-CEM [8]) | growth inhibition (GI) (Raji [9]) | further results
Cc1cn([C@H]2C[C@H](N=[N+]=[N-])[C@@H](CO)O2)c(=O)[nH]c1=O [ZIDOVUDINE] | 0.078 | 0.037 |  |  |  |  | EC50 [1]: 0.001 µM
